Test results as given in ChEMBL document CHEMBL3352729, “Hydroxybenzothiophene Ketones Are Efficient Pre-mRNA Splicing Modulators Due to Dual Inhibition of Dyrk1A and Clk1/4” (ACS Med Chem Lett, 2014).
The source made the active and inactive calls. The rule behind the calls is not given here.

molecular target: T1, Dual specificity tyrosine-phosphorylation-regulated kinase 1A (Homo sapiens, UniProt Q13627); assay: Inhibition of recombinant Dyrk1A (unknown origin) using KKISGRLSPIMTEQ-NH2 peptide substrate; details: not given
Procedure, shortened: (§1)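 Kinase activity was measured in a cell-free assay with recombinant enzyme and peptide substrate at 100 μM ATP. Values are reported as IC50.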

| Structure (SMILES) | IC50 [µM] |
| --- | --- |
| O=C(c1ccc(F)c(O)c1)c1cc2cc(O)ccc2s1 | 1.2 |
| O=C(c1cccc(O)c1)c1ccc2cc(O)ccc2c1 | 2.9 |
| Cc1cc(C(=O)c2cc3cc(O)ccc3s2)ccc1O | 11 |
| N#Cc1cccc(C(=O)c2cc3cc(O)ccc3s2)c1 | 6 |
| CC(=O)c1cc2cc(O)ccc2s1 | 0.2 |
| O=C(c1cc2cc(O)ccc2s1)c1cc(O)ccc1F | 2 |
| Cc1ccc(C(=O)c2cc3cc(O)ccc3s2)cc1O | 0.2 |
| O=C(c1cccc(O)c1)c1cc2cc(O)ccc2[nH]1 | 15 |
| O=C(c1ccc(O)cc1)c1cc2cc(O)ccc2o1 | 9.7 |
| O=C(c1cccc(O)c1)c1cc2cc(O)ccc2s1 | 0.4 |
| O=C(c1cccc(O)c1)c1cc2cc(O)ccc2o1 | 3.1 |
| O=C(c1ccc(O)cc1)c1cc2cc(O)ccc2s1 | 3.4 |
| O=C(c1ccccc1)c1cc2cc(O)ccc2s1 | 2 |
| Cn1c(C(=O)c2cccc(O)c2)cc2cc(O)ccc21 | 3.4 |
| COc1ccc2sc(C(=O)N(C)OC)cc2c1 | 0.9 |
| O=C(c1cccc(O)c1)c1cc2ccccc2s1 | 42 |

molecular target: T2, Dual specificity tyrosine-phosphorylation-regulated kinase 1B (Homo sapiens, UniProt Q9Y463); assay: Inhibition of recombinant Dyrk1B (unknown origin) using KKISGRLSPIMTEQ-NH2 peptide substrate; details: not given
Target sequence in this assay (Q9Y463 whole entry): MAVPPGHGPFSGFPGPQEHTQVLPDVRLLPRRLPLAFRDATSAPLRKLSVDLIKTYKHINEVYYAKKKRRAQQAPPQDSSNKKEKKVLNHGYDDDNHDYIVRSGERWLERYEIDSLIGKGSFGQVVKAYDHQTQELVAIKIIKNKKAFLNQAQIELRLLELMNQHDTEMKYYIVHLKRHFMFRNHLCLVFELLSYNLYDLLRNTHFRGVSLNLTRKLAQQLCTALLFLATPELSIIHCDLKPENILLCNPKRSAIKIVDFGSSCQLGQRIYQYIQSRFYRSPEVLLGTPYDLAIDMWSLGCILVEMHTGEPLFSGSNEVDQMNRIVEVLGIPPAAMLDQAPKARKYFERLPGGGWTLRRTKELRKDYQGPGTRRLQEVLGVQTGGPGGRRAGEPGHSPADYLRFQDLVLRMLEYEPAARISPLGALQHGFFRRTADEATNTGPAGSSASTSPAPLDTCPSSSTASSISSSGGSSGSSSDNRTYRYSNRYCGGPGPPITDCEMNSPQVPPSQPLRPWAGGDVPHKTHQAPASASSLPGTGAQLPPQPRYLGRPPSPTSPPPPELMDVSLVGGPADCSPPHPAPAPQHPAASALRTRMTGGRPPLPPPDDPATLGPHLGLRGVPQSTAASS

| Structure (SMILES) | IC50 [µM] |
| --- | --- |
| O=C(c1ccc(F)c(O)c1)c1cc2cc(O)ccc2s1 | 0.4 |
| O=C(c1cccc(O)c1)c1ccc2cc(O)ccc2c1 | 2.3 |
| Cc1cc(C(=O)c2cc3cc(O)ccc3s2)ccc1O | 7 |
| N#Cc1cccc(C(=O)c2cc3cc(O)ccc3s2)c1 | 2.3 |
| CC(=O)c1cc2cc(O)ccc2s1 | 0.1 |
| O=C(c1cc2cc(O)ccc2s1)c1cc(O)ccc1F | 0.4 |
| Cc1ccc(C(=O)c2cc3cc(O)ccc3s2)cc1O | 0.2 |
| O=C(c1ccc(O)cc1)c1cc2cc(O)ccc2o1 | 1.3 |
| O=C(c1cccc(O)c1)c1cc2cc(O)ccc2s1 | 0.2 |
| O=C(c1cccc(O)c1)c1cc2cc(O)ccc2o1 | 6.1 |
| O=C(c1ccc(O)cc1)c1cc2cc(O)ccc2s1 | 0.8 |
| O=C(c1ccccc1)c1cc2cc(O)ccc2s1 | 1 |
| Cn1c(C(=O)c2cccc(O)c2)cc2cc(O)ccc21 | 2.7 |
| COc1ccc2sc(C(=O)N(C)OC)cc2c1 | 1.6 |

molecular target: T3, Dual specificity tyrosine-phosphorylation-regulated kinase 2 (Homo sapiens) (UniProt Q92630); assay: Inhibition of recombinant Dyrk2 (unknown origin) using KKISGRLSPIMTEQ-NH2 peptide substrate at 5 uM; details: not given
T3 sequence (whole entry): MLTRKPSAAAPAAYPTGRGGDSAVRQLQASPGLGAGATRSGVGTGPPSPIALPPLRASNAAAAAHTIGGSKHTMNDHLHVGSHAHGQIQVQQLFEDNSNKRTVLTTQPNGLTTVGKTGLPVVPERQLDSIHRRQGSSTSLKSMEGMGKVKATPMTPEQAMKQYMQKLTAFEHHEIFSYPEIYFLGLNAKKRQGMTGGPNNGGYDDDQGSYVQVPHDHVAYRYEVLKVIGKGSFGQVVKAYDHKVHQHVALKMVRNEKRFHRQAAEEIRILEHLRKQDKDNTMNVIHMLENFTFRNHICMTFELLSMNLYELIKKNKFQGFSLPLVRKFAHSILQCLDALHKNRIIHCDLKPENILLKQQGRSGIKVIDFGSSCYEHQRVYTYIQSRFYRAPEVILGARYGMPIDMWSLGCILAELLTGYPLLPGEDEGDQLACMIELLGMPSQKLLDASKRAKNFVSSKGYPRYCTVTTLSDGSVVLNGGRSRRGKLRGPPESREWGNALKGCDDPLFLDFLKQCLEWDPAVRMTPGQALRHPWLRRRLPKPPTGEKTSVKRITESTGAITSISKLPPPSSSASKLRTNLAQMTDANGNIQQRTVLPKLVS

| Structure (SMILES) | inhibition [%] |
| --- | --- |
| O=C(c1ccc(F)c(O)c1)c1cc2cc(O)ccc2s1 | 27 |
| COc1cccc(C(=O)c2cc3cc(OC)ccc3s2)c1 | -7 |
| Cc1cc(C(=O)c2cc3cc(O)ccc3s2)ccc1O | 8 |
| N#Cc1cccc(C(=O)c2cc3cc(O)ccc3s2)c1 | 6 |
| CC(=O)c1cc2cc(O)ccc2s1 | 46 |
| O=C(c1cc2cc(O)ccc2s1)c1cc(O)ccc1F | 30 |
| Cc1ccc(C(=O)c2cc3cc(O)ccc3s2)cc1O | 50 |
| O=C(c1cccc(O)c1)c1cc2cc(O)ccc2[nH]1 | 24 |
| O=C(c1ccc(O)cc1)c1cc2cc(O)ccc2o1 | 38 |
| O=C(c1cccc(O)c1)c1cc2cc(O)ccc2s1 | 49 |
| O=C(c1cccc(O)c1)c1cc2cc(O)ccc2o1 | 34 |
| O=C(c1ccc(O)cc1)c1cc2cc(O)ccc2s1 | 25 |
| O=C(c1ccccc1)c1cc2cc(O)ccc2s1 | 37 |
| Cn1c(C(=O)c2cccc(O)c2)cc2cc(O)ccc21 | 25 |
| COc1ccc2sc(C(=O)N(C)OC)cc2c1 | 41 |
| O=C(c1cccc(O)c1)c1cc2ccccc2s1 | 15 |

molecular target: T4, Dual specificity protein kinase CLK1 (Homo sapiens, UniProt P49759); assay: Inhibition of recombinant Clk1 (unknown origin) using GRSRSRSRSR peptide substrate; details: not given; procedure, shortened: as §1
Target sequence in this assay (P49759 whole entry): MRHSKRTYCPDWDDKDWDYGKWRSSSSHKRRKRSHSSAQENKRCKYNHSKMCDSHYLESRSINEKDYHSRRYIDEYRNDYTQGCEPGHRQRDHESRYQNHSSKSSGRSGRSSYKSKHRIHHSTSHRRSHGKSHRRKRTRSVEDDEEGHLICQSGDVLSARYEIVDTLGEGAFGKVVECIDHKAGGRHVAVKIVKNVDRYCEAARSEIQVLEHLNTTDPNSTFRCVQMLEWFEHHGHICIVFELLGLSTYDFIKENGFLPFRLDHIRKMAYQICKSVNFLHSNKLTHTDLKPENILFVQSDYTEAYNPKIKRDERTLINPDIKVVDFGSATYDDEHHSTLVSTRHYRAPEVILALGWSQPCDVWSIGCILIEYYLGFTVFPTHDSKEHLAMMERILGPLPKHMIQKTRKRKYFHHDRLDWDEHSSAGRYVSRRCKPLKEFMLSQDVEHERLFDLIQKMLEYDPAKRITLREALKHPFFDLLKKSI

| Structure (SMILES) | IC50 [µM] |
| --- | --- |
| O=C(c1ccc(F)c(O)c1)c1cc2cc(O)ccc2s1 | 0.3 |
| O=C(c1cccc(O)c1)c1ccc2cc(O)ccc2c1 | 1.9 |
| N#Cc1cccc(C(=O)c2cc3cc(O)ccc3s2)c1 | 0.4 |
| CC(=O)c1cc2cc(O)ccc2s1 | 0.06 |
| O=C(c1cc2cc(O)ccc2s1)c1cc(O)ccc1F | 0.05 |
| Cc1ccc(C(=O)c2cc3cc(O)ccc3s2)cc1O | 0.05 |
| O=C(c1cccc(O)c1)c1cc2cc(O)ccc2[nH]1 | 2 |
| O=C(c1ccc(O)cc1)c1cc2cc(O)ccc2o1 | 1 |
| O=C(c1cccc(O)c1)c1cc2cc(O)ccc2s1 | 0.1 |
| O=C(c1cccc(O)c1)c1cc2cc(O)ccc2o1 | 1.9 |
| O=C(c1ccc(O)cc1)c1cc2cc(O)ccc2s1 | 0.3 |
| O=C(c1ccccc1)c1cc2cc(O)ccc2s1 | 0.2 |
| Cn1c(C(=O)c2cccc(O)c2)cc2cc(O)ccc21 | 2.1 |
| COc1ccc2sc(C(=O)N(C)OC)cc2c1 | 0.1 |

molecular target: Casein kinase II subunit alpha (Homo sapiens) (UniProt P68400); assay: Inhibition of CK2alpha (unknown origin) at 5 uM; details: not given
Sequence (P68400 whole entry, looked up): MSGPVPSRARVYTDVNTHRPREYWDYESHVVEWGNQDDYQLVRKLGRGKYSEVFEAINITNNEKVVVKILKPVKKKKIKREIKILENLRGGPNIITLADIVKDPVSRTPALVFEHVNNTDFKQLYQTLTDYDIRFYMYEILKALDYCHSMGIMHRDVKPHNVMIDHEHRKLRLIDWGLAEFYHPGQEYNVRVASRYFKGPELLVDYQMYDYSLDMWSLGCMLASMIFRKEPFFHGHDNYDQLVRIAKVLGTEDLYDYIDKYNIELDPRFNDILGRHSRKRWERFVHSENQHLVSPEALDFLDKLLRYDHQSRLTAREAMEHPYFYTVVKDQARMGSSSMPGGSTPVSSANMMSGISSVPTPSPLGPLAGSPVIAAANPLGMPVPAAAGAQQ

| Structure (SMILES) | inhibition [%] |
| --- | --- |
| O=C(c1ccc(F)c(O)c1)c1cc2cc(O)ccc2s1 | 15 |
| N#Cc1cccc(C(=O)c2cc3cc(O)ccc3s2)c1 | 10 |
| CC(=O)c1cc2cc(O)ccc2s1 | 9 |
| O=C(c1cc2cc(O)ccc2s1)c1cc(O)ccc1F | 20 |
| Cc1ccc(C(=O)c2cc3cc(O)ccc3s2)cc1O | 10 |
| O=C(c1cccc(O)c1)c1cc2cc(O)ccc2[nH]1 | 22 |
| O=C(c1ccc(O)cc1)c1cc2cc(O)ccc2o1 | 17 |
| O=C(c1cccc(O)c1)c1cc2cc(O)ccc2s1 | 12 |
| O=C(c1cccc(O)c1)c1cc2cc(O)ccc2o1 | 21 |
| O=C(c1ccc(O)cc1)c1cc2cc(O)ccc2s1 | 33 |
| O=C(c1ccccc1)c1cc2cc(O)ccc2s1 | 13 |
| Cn1c(C(=O)c2cccc(O)c2)cc2cc(O)ccc21 | 31 |
| O=C(c1cccc(O)c1)c1cc2ccccc2s1 | 24 |

molecular target: T1, Dual specificity tyrosine-phosphorylation-regulated kinase 1A; assay: Inhibition of recombinant Dyrk1A (unknown origin) using KKISGRLSPIMTEQ-NH2 peptide substrate at 5 uM; details: not given

| Structure (SMILES) | inhibition [%] |
| --- | --- |
| COc1cccc(C(=O)c2cc3cc(OC)ccc3s2)c1 | 10 |

molecular target: T2, Dual specificity tyrosine-phosphorylation-regulated kinase 1B; assay: Inhibition of recombinant Dyrk1B (unknown origin) using KKISGRLSPIMTEQ-NH2 peptide substrate at 5 uM; details: not given
Target sequence in this assay (Q9Y463 whole entry, looked up): as the sequence (Q9Y463 whole entry) above

| Structure (SMILES) | inhibition [%] |
| --- | --- |
| COc1cccc(C(=O)c2cc3cc(OC)ccc3s2)c1 | 40 |
| O=C(c1cccc(O)c1)c1cc2cc(O)ccc2[nH]1 | 41 |
| O=C(c1cccc(O)c1)c1cc2ccccc2s1 | 6 |

molecular target: T4, Dual specificity protein kinase CLK1; assay: Inhibition of recombinant Clk1 (unknown origin) using GRSRSRSRSR peptide substrate at 5 uM; details: not given
Target sequence in this assay (P49759 whole entry, looked up): as the sequence (P49759 whole entry) above

| Structure (SMILES) | inhibition [%] |
| --- | --- |
| COc1cccc(C(=O)c2cc3cc(OC)ccc3s2)c1 | 47 |
| Cc1cc(C(=O)c2cc3cc(O)ccc3s2)ccc1O | 25 |

tested on: not listed separately; assay: Modulation of Clk/sty pre-mRNA splicing in human STO cells assessed as concentration required to increase in mature Clk2 mRNA level by RT-PCR analysis; type: functional, cell-based; details: in the assay text read “Clk1” for “Clk2”
Procedure, shortened: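 STO cells were treated for 4 h with compound added to the culture medium, with 0.05% DMSO as control. Total RNA was purified, and the Clk1/Sty splicing pattern was analysed by RT-PCR. Read-outs were the concentration for a 5-fold increase, the concentration for half-maximal generation of mature Clk1 mRNA, and the maximum fold increase over DMSO. Data are means of three independent experiments run in triplicate.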

| Structure (SMILES) | EC50 [µM] |
| --- | --- |
| CC(=O)c1cc2cc(O)ccc2s1 | 8.9 |
| Cc1ccc(C(=O)c2cc3cc(O)ccc3s2)cc1O | 1.8 |
| CCN1/C(=C/C(C)=O)Sc2ccc(OC)cc21 | 6.6 |

molecular target: T5, 17-beta-hydroxysteroid dehydrogenase type 1 (Homo sapiens, UniProt P14061); assay: Inhibition of 17-betaHSD1 (unknown origin); details: not given
T5 sequence (P14061 whole entry): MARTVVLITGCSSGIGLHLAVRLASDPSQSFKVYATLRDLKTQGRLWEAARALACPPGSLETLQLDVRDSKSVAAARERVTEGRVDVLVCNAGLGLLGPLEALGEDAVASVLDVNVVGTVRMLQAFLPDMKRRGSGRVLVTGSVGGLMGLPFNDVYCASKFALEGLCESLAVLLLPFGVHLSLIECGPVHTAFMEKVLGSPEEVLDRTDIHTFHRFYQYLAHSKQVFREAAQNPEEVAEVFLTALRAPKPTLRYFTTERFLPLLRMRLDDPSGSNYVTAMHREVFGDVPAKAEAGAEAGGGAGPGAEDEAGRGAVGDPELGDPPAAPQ

| Structure (SMILES) | IC50 [µM] |
| --- | --- |
| Cc1ccc(C(=O)c2cc3cc(O)ccc3s2)cc1O | 0.195 |

molecular target: T6, 17-beta-hydroxysteroid dehydrogenase type 1 (Homo sapiens) (UniProt P14061); assay: Inhibition of 17-betaHSD1 (unknown origin) at 5 uM; details: not given
T6 sequence (whole entry): T5 sequence (P14061 whole entry)

| Structure (SMILES) | inhibition |
| --- | --- |
| CC(=O)c1cc2cc(O)ccc2s1 | inactive |
| COc1ccc2sc(C(=O)N(C)OC)cc2c1 | inactive |

tested on: STO; assay: Modulation of pre-mRNA splicing in human STO cells assessed as increase in mature Clk1 mRNA production at 10 to 20 uM by RT-PCR analysis; details: not given

| Structure (SMILES) | Activity |
| --- | --- |
| CC(=O)c1cc2cc(O)ccc2s1 | Active |
| Cc1ccc(C(=O)c2cc3cc(O)ccc3s2)cc1O | Active |
| O=C(c1cccc(O)c1)c1cc2cc(O)ccc2s1 | Active |

tested on: not listed separately; assay: Modulation of Clk/sty pre-mRNA splicing in human STO cells assessed as concentration required to increase in mature Clk1 mRNA level by RT-PCR analysis; details: not given

| Structure (SMILES) | EC50 [µM] |
| --- | --- |
| COc1ccc2sc(C(=O)N(C)OC)cc2c1 | 2.1 |

tested on: not listed separately; assay: Modulation of Clk/sty pre-mRNA splicing in human STO cells assessed as concentration required to 5 fold increase in mature Clk1 mRNA level by RT-PCR analysis; details: not given

| Structure (SMILES) | Activity [µM] |
| --- | --- |
| CC(=O)c1cc2cc(O)ccc2s1 | 1.1 |
| Cc1ccc(C(=O)c2cc3cc(O)ccc3s2)cc1O | 1.9 |
| COc1ccc2sc(C(=O)N(C)OC)cc2c1 | 2.4 |
| CCN1/C(=C/C(C)=O)Sc2ccc(OC)cc21 | 3.1 |

tested on: not listed separately; assay: Modulation of Clk/sty pre-mRNA splicing in human STO cells assessed as concentration required to increase in mature Clk1 mRNA level by RT-PCR analysis relative to control; details: not given

| Structure (SMILES) | fold change (FC) |
| --- | --- |
| CC(=O)c1cc2cc(O)ccc2s1 | 21.4 |
| Cc1ccc(C(=O)c2cc3cc(O)ccc3s2)cc1O | 9.5 |
| COc1ccc2sc(C(=O)N(C)OC)cc2c1 | 8.1 |
| CCN1/C(=C/C(C)=O)Sc2ccc(OC)cc21 | 17 |
